The source of these data is ChEMBL document CHEMBL1122648 (J Med Chem, 1984).

For one test, the system named is CCRF-CEM. Briefly: In vitro cytotoxicity by its growth inhibitory activity against human leukemic lymphoblasts (CEM cells). It counts as functional, cell-based. The method, boiled down:
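Human leukemic lymphoblasts (CEM) counted after 48 h of drug exposure. Compounds dissolved in Me2SO (1 mg/mL), diluted 10-fold in Me2SO, then added to growth medium (final Me2SO 0.1%). Triplicate tubes per dose, averaged; IC50 reported.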

The target of another test is T1, Dihydrofolate reductase (Bos taurus, UniProt P00376).
T1 sequence (P00376 whole entry): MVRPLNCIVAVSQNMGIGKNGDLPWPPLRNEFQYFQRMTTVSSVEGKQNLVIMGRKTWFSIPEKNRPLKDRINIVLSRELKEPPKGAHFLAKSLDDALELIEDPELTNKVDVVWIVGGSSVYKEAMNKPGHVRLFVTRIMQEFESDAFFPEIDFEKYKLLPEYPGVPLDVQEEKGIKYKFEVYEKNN
Kind of test: In vitro ability to inhibit the Dihydrofolate reductase extracted from beef liver.

Test [1] can be described thus: Compound was evaluated for its inhibitory effect on thymidine [3H]dThd) incorporation into DNA of CEM/MTX cells in culture at conc. 10e-5. It counts as functional, Homo sapiens. Also noted: scale not given: the % may be the effect or the level left. The method, boiled down:
(§1)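 Log-phase CEM or CEM/MTX (transport-defective) cells, 2×10^5 per tube in serum-free EBSS, exposed to 10^-7–10^-4 M compound for 1 h at 37 °C under 5% CO2. Then pulsed 0.5 h with [3H]dThd or [3H]dUrd, washed in cold EBSS and lysed in SDS with tRNA carrier. DNA precipitated with cold 0.5 N HClO4; acid-insoluble counts given as % of untreated controls.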

Test [2] is described as follows: Compound was evaluated for its inhibitory effect on thymidine [3H]-dThd) incorporation into DNA of CEM/MTX cells in culture at conc. 10e-6. Also noted: scale not given: the % may be the effect or the level left. It is filed as functional, Homo sapiens. The essentials:
as §1

The nature of test [3]: Compound was evaluated for its inhibitory effect on thymidine ([3H]dThd) incorporation into DNA of CEM cells in at conc. 10e-7. It counts as functional, Homo sapiens, CCRF-CEM. On the set-up: scale not given: the % may be the effect or the level left. The method, boiled down: as §1
Test [4] is described as follows: Compound was evaluated for its inhibitory effect on thymidine ([3H]-dThd) incorporation into DNA of CEM cells in culture at conc. 10e-4. It counts as functional, Homo sapiens, CCRF-CEM. On the set-up: scale not given: the % may be the effect or the level left. The method, boiled down: as §1
The nature of test [5]: Compound was evaluated for its inhibitory effect on thymidine ([3H]dThd) incorporation into DNA of CEM cells in culture at conc. 10e-5. It counts as functional, Homo sapiens, CCRF-CEM. Also noted: scale not given: the % may be the effect or the level left. The essentials:
as §1

The nature of test [6]: Compound was evaluated for its inhibitory effect on thymidine ([3H]dThd) incorporation into DNA of CEM cells in culture at conc. 10e-6. On the set-up: scale not given: the % may be the effect or the level left. It counts as functional, Homo sapiens, CCRF-CEM. The method, boiled down: as §1
Test [7] is described as follows: Compound was evaluated for its inhibitory effect on thymidine ([3H]-dThd) incorporation into DNA of CEM/MTX cells in at conc. 10e-7. It is filed as functional, Homo sapiens. On the set-up: scale not given: the % may be the effect or the level left. The method, boiled down:
as §1

Test [8] in a line: Compound was evaluated for its inhibitory effect on thymidine ([3H]dThd) incorporation into DNA of CEM/MTX cells in culture at conc. 10e-4. It is filed as functional, Homo sapiens. On the set-up: scale not given: the % may be the effect or the level left. The essentials:
as §1

Test [9] is described as follows: Compound was evaluated for its inhibitory effect on deoxyuridine ([3H]dUrd ) incorporation into DNA of CEM cells in culture at conc. 10e-7. It is filed as functional, Homo sapiens, CCRF-CEM. On the set-up: scale not given: the % may be the effect or the level left. The method, boiled down: as §1
Test [10] in a line: Compound was evaluated for its inhibitory effect on deoxyuridine ([3H]dUrd ) incorporation into DNA of CEM/MTX cells in culture at conc. 10e-7. It counts as functional, Homo sapiens. Also noted: scale not given: the % may be the effect or the level left. The essentials:
as §1

The nature of test [11]: Compound was evaluated for its inhibitory effect on deoxyuridine ([3H]-dUrd) incorporation into DNA of CEM cells in at conc. 10e-6. It counts as functional, Homo sapiens, CCRF-CEM. Also noted: scale not given: the % may be the effect or the level left. The method, boiled down:
as §1

Test [12] is described as follows: Compound was evaluated for its inhibitory effect on deoxyuridine ([3H]dUrd) incorporation into DNA of CEM cells in culture at conc. 10e-4. It counts as functional, Homo sapiens, CCRF-CEM. On the set-up: scale not given: the % may be the effect or the level left. The essentials: as §1
A short description of test [13]: Compound was evaluated for its inhibitory effect on deoxyuridine ([3H]dUrd) incorporation into DNA of CEM cells in culture at conc. 10e-5. On the set-up: scale not given: the % may be the effect or the level left. It is filed as functional, Homo sapiens, CCRF-CEM. The method, boiled down:
as §1

The nature of test [14]: Compound was evaluated for its inhibitory effect on deoxyuridine ([3H]dUrd) incorporation into DNA of CEM/MTX cells in culture at conc. 10e-4. It counts as functional, Homo sapiens. On the set-up: scale not given: the % may be the effect or the level left. The essentials: as §1
The nature of test [15]: Compound was evaluated for its inhibitory effect on deoxyuridine ([3H]dUrd) incorporation into DNA of CEM/MTX cells in culture at conc. 10e-5. It is filed as functional, Homo sapiens. Also noted: scale not given: the % may be the effect or the level left. The essentials:
as §1

Test [16] can be described thus: Compound was evaluated for its inhibitory effect on deoxyuridine ([3H]dUrd) incorporation into DNA of CEM/MTX cells in culture at conc. 10e-6. It is filed as functional, Homo sapiens. Also noted: scale not given: the % may be the effect or the level left. The method, boiled down: as §1

SMILES strings stand for the structures.

On to `CCCCCCCCOC(=O)CCC(NC(=O)c1ccc(N(C)Cc2cnc3nc(N)nc(N)c3n2)cc1)C(=O)O` (stereo not drawn), for which the IC50 (usually the concentration that gives 50% inhibition) was 920 nM in the test on CCRF-CEM and 5.4 nM at Dihydrofolate reductase.
For `CCCCOC(=O)CCC(NC(=O)c1ccc(N(C)Cc2cnc3nc(N)nc(N)c3n2)cc1)C(=O)O` (stereo not drawn), the figures for the IC50 in the test on CCRF-CEM and against Dihydrofolate reductase were 780 nM and 5.4 nM, respectively.
As to `CCCCCCCCCCCCCCCCOC(=O)C(CCC(=O)O)NC(=O)c1ccc(N(C)Cc2cnc3nc(N)nc(N)c3n2)cc1` (stereo not drawn), the IC50 was 250 nM in the test on CCRF-CEM and 1200 nM at Dihydrofolate reductase.
On to `CCCCOC(=O)C(CCC(=O)O)NC(=O)c1ccc(N(C)Cc2cnc3nc(N)nc(N)c3n2)cc1` (stereo not drawn), for which the IC50 worked out at 2000 nM with CCRF-CEM and 56 nM on Dihydrofolate reductase.
For `CCCCCCCCCCCCOC(=O)C(CCC(=O)O)NC(=O)c1ccc(N(C)Cc2cnc3nc(N)nc(N)c3n2)cc1` (stereo not drawn) the same measures were 2100 nM and 440 nM.
For `CCCCCCCCOC(=O)C(CCC(=O)O)NC(=O)c1ccc(N(C)Cc2cnc3nc(N)nc(N)c3n2)cc1` (stereo not drawn) the same measures were 3000 nM and 360 nM.
For `CCCCCCCCCCCCOC(=O)CCC(NC(=O)c1ccc(N(C)Cc2cnc3nc(N)nc(N)c3n2)cc1)C(=O)O` (stereo not drawn) the same measures were 370 nM and 34 nM.
For the compound `CCCCCCCCCCCCCCCCOC(=O)CCC(NC(=O)c1ccc(N(C)Cc2cnc3nc(N)nc(N)c3n2)cc1)C(=O)O` (stereo not drawn), the Control is listed as 15% in [1]; 108% in test [2]; 92% in test [3]; 17% in test [4]; 25% in test [5]; 67% in test [6]. Besides, the Control came to 81% in test [7]; 8% in test [8]; 117% in test [9]; 95% in test [10]; 64% in test [11]; 7% in [12]. Further, the Control in test [13] was 14%; in [14], 2%; in [15], 55%; in [16], 103%. Besides, the concentration for half-maximal inhibition (IC50) turned out to be 110 nM in the test on CCRF-CEM and 37 nM at Dihydrofolate reductase.
Regarding `CN(Cc1cnc2nc(N)nc(N)c2n1)c1ccc(C(=O)N[C@@H](CCC(=O)O)C(=O)O)cc1` [METHOTREXATE], inhibition with CCRF-CEM was half-maximal at 25 nM (IC50).
